{"source": "ChEMBL document CHEMBL4152308", "about": "“Synthesis and biological evaluation of novel 2-oxo-1,2-dihydroquinoline-4-carboxamide derivatives for the treatment of esophageal squamous cell carcinoma” (Eur J Med Chem, 2018)", "key": {"KYSE-410 [1]": {"test_system": "KYSE-410", "assay": "Cell cycle arrest in human KYSE410 cells assessed as accumulation at G2 phase at 5 uM after 24 to 48 hrs by propidium iodide staining based flow cytometry (reference value: 12.2%)", "type": "functional"}, "KYSE-70 cell line [2]": {"test_system": "KYSE-70 cell line", "assay": "Inhibition of colony formation in human KYSE-70 cells at >3 uM after 7 days by crystal violet staining based assay", "type": "functional, cell-based", "summary_of_the_method": "(§1)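 Seeding at 250 cells/well in 96-well plates, attached 24 h, then serial compound dilutions added at 37 °C. Culture continued 7 days until colonies formed. Colonies washed, stained with 2% crystal violet for 1 h, then rinsed thoroughly with water.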"}, "KYSE-410 [3]": {"test_system": "KYSE-410", "assay": "Cell cycle arrest in human KYSE410 cells assessed as accumulation at S phase at 5 uM after 24 to 48 hrs by propidium iodide staining based flow cytometry (reference value: 22.3%)", "type": "functional"}, "OVCAR-8": {"test_system": "OVCAR-8", "assay": "Antiproliferative activity against human OVCAR8 cells after 72 hrs by MTT assay", "type": "functional, cell-based", "details": "OVCAR-8, 72 h", "summary_of_the_method": "(§2)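 Cells grown as monolayers at 37 °C, 5% CO2, mycoplasma-checked, in exponential phase. Cells seeded in 96-well plates, 24 h attachment, then compound added for 72 h. MTT 0.3 mg/mL for 3 h at 37 °C, DMSO solubilization, absorbance at 570 nm. Inhibition = (1 − A/C) × 100%. IC50 from log(concentration) vs % inhibition plot; triplicate wells, SD from ≥3 independent experiments.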"}, "KYSE-410 [4]": {"test_system": "KYSE-410", "assay": "Inhibition of autophagy in human KYSE410 cells assessed as decrease in bafilomycin-induced LC3B level after 24 hrs by Western blot analysis", "type": "functional, cell-based", "summary_of_the_method": "(§3)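 Cells treated 24 h at indicated concentrations, with bafilomycin for induced-LC3B readouts. Lysis in RIPA with protease inhibitors, BCA protein assay, samples heated 5 min at 100 °C. Equal protein run on 15% SDS-PAGE, transferred to PVDF. Anti-LC3B primary overnight at 4 °C, GAPDH as loading control, anti-rabbit secondary, TBST washes.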"}, "KYSE-410 [5]": {"test_system": "KYSE-410", "assay": "Antiproliferative activity against human KYSE410 cells after 72 hrs by MTT assay", "type": "functional, cell-based", "details": "KYSE-410, 72 h", "summary_of_the_method": "as §2"}, "KYSE-410 [6]": {"test_system": "KYSE-410", "assay": "Inhibition of colony formation in human KYSE410 cells at >3 uM after 7 days by crystal violet staining based assay", "type": "functional, cell-based", "summary_of_the_method": "as §1"}, "MIA PaCa-2 [7]": {"test_system": "MIA PaCa-2", "assay": "Antiproliferative activity against human MIAPaCa2 cells after 72 hrs by MTT assay", "type": "functional, cell-based", "details": "MIA PaCa-2, 72 h", "summary_of_the_method": "as §2"}, "MIA PaCa-2 [8]": {"test_system": "MIA PaCa-2", "assay": "Inhibition of autophagy in human MIAPaCa2 cells assessed as decrease in bafilomycin-induced LC3B level at 1 to 10 uM after 24 hrs by Western blot analysis", "type": "functional, cell-based", "summary_of_the_method": "as §3"}, "KYSE-410 [9]": {"test_system": "KYSE-410", "assay": "Cell cycle arrest in human KYSE410 cells assessed as accumulation at G1 phase at 1 uM after 24 to 48 hrs by propidium iodide staining based flow cytometry (reference value: 65.4%)", "type": "functional"}, "KYSE-410 [10]": {"test_system": "KYSE-410", "assay": "Cell cycle arrest in human KYSE410 cells assessed as accumulation at S phase at 1 uM after 24 to 48 hrs by propidium iodide staining based flow cytometry (reference value: 22.3%)", "type": "functional"}, "KYSE-410 [11]": {"test_system": "KYSE-410", "assay": "Cell cycle arrest in human KYSE410 cells assessed as accumulation at G2 phase at 1 uM after 24 to 48 hrs by propidium iodide staining based flow cytometry (reference value: 12.2%)", "type": "functional"}, "KYSE-410 [12]": {"test_system": "KYSE-410", "assay": "Inhibition of autophagy in human KYSE410 cells assessed as decrease in bafilomycin-induced LC3B level at 10 uM treated at 1 hr post proteasome inhibitor MG132 treatment measured after 24 hrs by Western blot analysis", "type": "functional, cell-based", "summary_of_the_method": "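KYSE410 cells pretreated 1 h with 10 µM MG132 (proteasome inhibitor), then compound at 10 µM for 24 h. Lysis in RIPA with protease inhibitors, BCA quantification, equal protein on 15% SDS-PAGE, PVDF transfer. Anti-LC3B overnight at 4 °C, anti-rabbit secondary, GAPDH as loading reference.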"}, "SK-OV-3": {"test_system": "SK-OV-3", "assay": "Antiproliferative activity against human SKOV3 cells after 72 hrs by MTT assay", "type": "functional, cell-based", "details": "SK-OV-3, 72 h", "summary_of_the_method": "as §2"}, "KYSE-70 cell line [13]": {"test_system": "KYSE-70 cell line", "assay": "Antiproliferative activity against human KYSE-70 cells after 72 hrs by MTT assay", "type": "functional, cell-based", "details": "KYSE-70, 72 h", "summary_of_the_method": "as §2"}, "KYSE-410 [14]": {"test_system": "KYSE-410", "assay": "Cell cycle arrest in human KYSE410 cells assessed as accumulation at G1 phase at 5 uM after 24 to 48 hrs by propidium iodide staining based flow cytometry (reference value: 65.4%)", "type": "functional"}, "KYSE-410 [15]": {"test_system": "KYSE-410", "assay": "Inhibition of autophagy in human KYSE410 cells assessed as decrease in bafilomycin-induced LC3B level at 1 to 10 uM after 24 hrs by Western blot analysis", "type": "functional, cell-based", "summary_of_the_method": "as §3"}}, "note": "Calls of active or inactive are those of the source. No cut-off for these calls is given here."}
{"smiles": "O=C(Nc1cc(F)cc(F)c1)c1cc(=O)[nH]c2cc(Br)ccc12", "values": [{"measurement": "Activity", "setting": "KYSE-410 [1]", "value": 19.8, "unit": "%"}, {"measurement": "inhibition", "setting": "KYSE-70 cell line [2]", "value": "Active"}, {"measurement": "Activity", "setting": "KYSE-410 [3]", "value": 23, "unit": "%"}, {"measurement": "IC50", "setting": "OVCAR-8", "value": 12.1, "unit": "µM"}, {"measurement": "inhibition", "setting": "KYSE-410 [4]", "value": "Dose-dependent effect"}, {"measurement": "IC50", "setting": "KYSE-410 [5]", "value": 11.2, "unit": "µM"}, {"measurement": "inhibition", "setting": "KYSE-410 [6]", "value": "Active"}, {"measurement": "IC50", "setting": "MIA PaCa-2 [7]", "value": 7.8, "unit": "µM"}, {"measurement": "inhibition", "setting": "MIA PaCa-2 [8]", "value": "Active"}, {"measurement": "Activity", "setting": "KYSE-410 [9]", "value": 64.2, "unit": "%"}, {"measurement": "Activity", "setting": "KYSE-410 [10]", "value": 21.2, "unit": "%"}, {"measurement": "Activity", "setting": "KYSE-410 [11]", "value": 14.6, "unit": "%"}, {"measurement": "inhibition", "setting": "KYSE-410 [12]", "value": "inactive"}, {"measurement": "IC50", "setting": "SK-OV-3", "value": 10.8, "unit": "µM"}, {"measurement": "IC50", "setting": "KYSE-70 cell line [13]", "value": 10.7, "unit": "µM"}, {"measurement": "Activity", "setting": "KYSE-410 [14]", "value": 57.2, "unit": "%"}, {"measurement": "inhibition", "setting": "KYSE-410 [15]", "value": "Active"}]}
